Compounds with a hit are over-represented: about 1.3% of the library has one in this group of screens.
PLC-beta3 inh – PLC-beta3 (human) inhibition, primary screen; Q01970; Purified PLC-beta3, fluorogenic substrate, fluorescence; inhibition, % at 12.2 µM; 370,000 compounds, 0.18% hits; AID 720704; in the data active means inhibition above about 11%;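 further: 0% = median of compound wells on plate and 100% = full blocker control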
Target sequence (Q01970 whole entry, looked up): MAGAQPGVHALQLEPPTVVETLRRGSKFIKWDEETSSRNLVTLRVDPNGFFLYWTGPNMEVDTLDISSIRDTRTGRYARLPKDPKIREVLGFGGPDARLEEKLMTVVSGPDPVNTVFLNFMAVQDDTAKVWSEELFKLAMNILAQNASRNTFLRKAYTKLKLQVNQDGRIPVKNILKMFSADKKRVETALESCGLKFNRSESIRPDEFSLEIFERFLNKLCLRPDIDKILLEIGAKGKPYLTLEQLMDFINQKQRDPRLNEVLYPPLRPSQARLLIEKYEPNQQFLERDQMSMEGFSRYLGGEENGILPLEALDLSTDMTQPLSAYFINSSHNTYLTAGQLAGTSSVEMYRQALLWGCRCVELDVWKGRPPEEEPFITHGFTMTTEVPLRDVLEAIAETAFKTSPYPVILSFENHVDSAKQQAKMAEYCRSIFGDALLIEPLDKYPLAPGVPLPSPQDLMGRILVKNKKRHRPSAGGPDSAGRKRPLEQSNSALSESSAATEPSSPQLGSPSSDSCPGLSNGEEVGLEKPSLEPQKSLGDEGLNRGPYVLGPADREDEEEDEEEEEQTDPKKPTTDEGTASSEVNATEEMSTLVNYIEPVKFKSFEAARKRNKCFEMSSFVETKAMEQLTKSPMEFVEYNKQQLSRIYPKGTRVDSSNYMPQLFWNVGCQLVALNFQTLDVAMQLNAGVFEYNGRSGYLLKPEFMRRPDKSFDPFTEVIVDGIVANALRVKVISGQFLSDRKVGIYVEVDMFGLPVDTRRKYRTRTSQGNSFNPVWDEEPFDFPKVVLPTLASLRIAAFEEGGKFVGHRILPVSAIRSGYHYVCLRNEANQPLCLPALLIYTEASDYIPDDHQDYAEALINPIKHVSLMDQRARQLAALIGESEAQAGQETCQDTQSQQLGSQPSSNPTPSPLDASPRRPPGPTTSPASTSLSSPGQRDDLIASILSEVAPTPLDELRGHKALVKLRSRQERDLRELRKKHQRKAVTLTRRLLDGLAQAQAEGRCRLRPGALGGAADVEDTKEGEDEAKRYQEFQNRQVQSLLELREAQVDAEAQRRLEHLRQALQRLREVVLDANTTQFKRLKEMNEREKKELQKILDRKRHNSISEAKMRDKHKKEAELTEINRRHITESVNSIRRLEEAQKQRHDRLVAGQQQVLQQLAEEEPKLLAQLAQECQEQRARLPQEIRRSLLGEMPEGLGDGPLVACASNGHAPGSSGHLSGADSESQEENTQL
PLCg1 inh – inhibitors of human phospholipase C gamma1; AID 720700; P19174; inhibition, % at 12.2 µM; 370,000 compounds, 0.84% hits; purified PLC-gamma1, fluorogenic substrate, fluorescence; in the data active means inhibition above about 9.5%
Arrestin-AP2 inh – blocks beta-arrestin peptide binding to AP2 adaptin; FITC-arrestin peptide / GST-AP2 beads, flow cytometry; AP2 beta2 appendage carries R879A mutation; inhibition, % at 10 µM; 340,000 compounds, 0.31% hits; AID 504490;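 active means inhibition above a set limit, near 3 SD of compounds lacking own fluorescence, cut at about 54% in these data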;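 further: plate controls were DMSO wells for no effect and 5 µM unlabelled arrestin peptide for full effect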
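System: GST-AP2 R879A glutathione beads | Also added: FITC-arrestin peptide, 50 nM | Times: 12 min plus 1 h, RT | Signal: Bead flow cytometry, FITC channel | Buffer or medium: PBS with 0.05% Tween 20 and 0.1% BSA | Read-out basis: Percent drop in bead-associated FITC signal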
NTR1 agonist – activates human neurotensin receptor 1. activation, % at 20 µM. P30989. NTR1-U2OS beta-arrestin-GFP spot imaging, agonist mode. 330,000 compounds, 0.17% hits. AID 493036;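 active means activation at or above 40% of the spot to cytoplasm intensity ratio, with at least 20 cells analyzed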;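 further: 0% = DMSO without peptide and 100% = 100 nM NTR1 peptide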
Arr AP2 CP1 – blocks beta-arrestin peptide binding to human AP2 | 1,300 compounds, 2% hits | shares compounds with Arrestin-AP2 inh | GST-AP2 beads, FITC arrestin peptide binding, flow cytometry; GST-fused beta2-adaptin appendage, R879A mutant | AID 504908 | inhibition, % at 10 µM;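 active means inhibition above a set limit, roughly 3 SD of non-fluorescent compound noise, cut at about 38% in these data; inactive means inhibition at or below that limit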;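 further: loss of bead fluorescence from 50 nM FITC arrestin peptide bound to appendage; 0% = negative control wells and 100% = excess unlabelled arrestin peptide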
GST-FITC bead – counter-screen for beta-arrestin AP2 inhibitors: GST-GSH bead binding; shares compounds with Arrestin-AP2 inh; GST-fluorescein binding to GSH beads, fluorescence; inhibition, % at 10 µM; 1,300 compounds, 2% hits; AID 588338;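 active means inhibition above 50%, about 3 SD of the inhibition seen with non-fluorescent compounds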;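 further: fluorescein maleimide labelled GST captured on 4 micron glutathione beads; higher means more loss of bead fluorescence from quenching or blocked binding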
* marks the source's active call; other numbers are inactive results.

What do the screens show for `CSCCC(NS(=O)(=O)c1ccccc1F)C(=O)NCC(C)(C)N1CCOCC1` (stereo not drawn)?
PLC-beta3 inh: -9; PLCg1 inh: 3; Arrestin-AP2 inh: 56*; NTR1 agonist: -1; Arr AP2 CP1: 4; GST-FITC bead: 1

Results for O=c1c(Cc2c(F)cccc2Cl)c(O)ccn1CCCn1ccnc1 ?
PLC-beta3 inh: 1; PLCg1 inh: 1; Arrestin-AP2 inh: 63*; NTR1 agonist: 1; Arr AP2 CP1: -3; GST-FITC bead: -7

Results for CN(CC(=O)NCCN1CCOCC1)S(=O)(=O)c1ccc(Cl)cc1 ?
PLC-beta3 inh: 0; PLCg1 inh: 1; Arrestin-AP2 inh: -2; NTR1 agonist: 0

What do the screens show for `COC(=O)c1ccc(CNC(=O)C2CCC(=O)N(CCc3ccccc3)C2)cc1` (stereo not drawn)?
PLC-beta3 inh: -8; PLCg1 inh: -1; Arrestin-AP2 inh: 2; NTR1 agonist: 0; Arr AP2 CP1: -9; GST-FITC bead: 1

What do the screens show for `COc1cccc2c1cc1c(=O)n(CC(=O)NCCCN3CCN(C)CC3)nc(C)n12`?
PLC-beta3 inh: inactive; PLCg1 inh: inactive; Arrestin-AP2 inh: 59*; NTR1 agonist: 3; Arr AP2 CP1: -6; GST-FITC bead: 2

Results for O=C(Nc1nnc([C@@H]2C[C@H](O)[C@@H](CO)O2)s1)NC(c1ccccc1)c1ccccc1 ?
PLC-beta3 inh: -2; PLCg1 inh: 2

What do the screens show for `Cc1ccccc1NS(=O)(=O)c1ccc(-c2ccc(=O)[nH]n2)o1`?
PLC-beta3 inh: -1; PLCg1 inh: 0; Arrestin-AP2 inh: 4; NTR1 agonist: -2

What do the screens show for `CSC(=Cc1ccc(C(=O)c2ccc(C)cc2)n1C)S(C)=O` (stereo not drawn)?
PLC-beta3 inh: -52; PLCg1 inh: -33

What do the screens show for `CCN(CC)C(=O)Nc1c(C)n(C)n(-c2ccccc2)c1=O`?
PLC-beta3 inh: 3; PLCg1 inh: 3; Arrestin-AP2 inh: 65*; NTR1 agonist: 1; Arr AP2 CP1: 0; GST-FITC bead: -3

How did CCOC(=O)n1c(O)c(N=NC(N)=S)c2cc(C)ccc21 do in these assays?
PLC-beta3 inh: -8; PLCg1 inh: 1; Arrestin-AP2 inh: 54*; NTR1 agonist: 0; Arr AP2 CP1: -10; GST-FITC bead: 2

How did COc1cccc(-c2nnc(SC(C(=O)c3c[nH]c4ccccc34)c3ccccc3)n2C)c1 (stereo not drawn) do in these assays?
PLC-beta3 inh: 0; PLCg1 inh: 2; Arrestin-AP2 inh: 98*; NTR1 agonist: 5; Arr AP2 CP1: 11; GST-FITC bead: 6

Results for CCOC(=O)[C@@]12CCCC3=C1N(CCC3)C(=O)[C@H]2CC(=O)N1CCN(C(=O)C2CC2)CC1 ?
PLC-beta3 inh: 1; PLCg1 inh: 0

What do the screens show for `COc1cccc(CN2CC(C(=O)NCCCc3ccc(C)cc3)CCC2=O)c1` (stereo not drawn)?
PLC-beta3 inh: -2; PLCg1 inh: 0; Arrestin-AP2 inh: 2; NTR1 agonist: 0; Arr AP2 CP1: -9; GST-FITC bead: 1

How did COc1cc(OC)cc(C(=O)O/N=C(\N)c2ccccn2)c1 do in these assays?
PLC-beta3 inh: -8; PLCg1 inh: -5; Arrestin-AP2 inh: 55*; NTR1 agonist: 1; Arr AP2 CP1: -5; GST-FITC bead: -5

What do the screens show for `Cc1ccc(S(=O)(=O)/N=C(/NC(=S)Nc2ccccc2)c2ccccc2)cc1`?
PLC-beta3 inh: -1; PLCg1 inh: -3; Arrestin-AP2 inh: -5; NTR1 agonist: 1

How did O=C(NCCc1ccccc1)C1CCC(=O)N(Cc2cccc(C(F)(F)F)c2)C1 (stereo not drawn) do in these assays?
PLC-beta3 inh: -7; PLCg1 inh: 5; Arrestin-AP2 inh: 1; NTR1 agonist: 1; Arr AP2 CP1: -5; GST-FITC bead: 1

Results for COc1ccc(NC(=O)c2cccc(S(=O)(=O)N3CCOCC3)c2)cc1 ?
PLC-beta3 inh: -2; PLCg1 inh: 1; Arrestin-AP2 inh: 61*; NTR1 agonist: 1; Arr AP2 CP1: -6; GST-FITC bead: -6

How did O=C(Cn1cnc(S(=O)(=O)N2CCCC2)c1)Nc1ccc(OC(F)(F)F)cc1 do in these assays?
PLC-beta3 inh: 2; PLCg1 inh: 2; Arrestin-AP2 inh: 66*; NTR1 agonist: 0; Arr AP2 CP1: 2; GST-FITC bead: -5

How did O=C(CN1c2ccccc2S(=O)(=O)c2ccccc21)NCc1ccccc1 do in these assays?
PLC-beta3 inh: -17; PLCg1 inh: -10; Arrestin-AP2 inh: 64*; NTR1 agonist: -1; Arr AP2 CP1: -6; GST-FITC bead: -4

How did COc1cc(C)c(S(=O)(=O)N2CCCC2)cc1C(C)C do in these assays?
PLC-beta3 inh: 5; PLCg1 inh: 3; Arrestin-AP2 inh: 57*; NTR1 agonist: 0; Arr AP2 CP1: -5; GST-FITC bead: 2

Results for COC(=O)c1ccccc1S(=O)(=O)N1CCC(C(=O)NCCC2=CCCCC2)CC1 ?
PLC-beta3 inh: 5; PLCg1 inh: 0; Arrestin-AP2 inh: 63*; NTR1 agonist: 0; Arr AP2 CP1: -5; GST-FITC bead: -1

How did COC(=O)[C@]12C[C@H](CC(=O)N3CCC(c4ccccc4)CC3)C(=O)N(CCc3ccc(OC)c(OC)c3)C1=C[C@H](C1CCCC1)O[C@@H]2C do in these assays?
PLC-beta3 inh: -1; PLCg1 inh: 0

What do the screens show for `CCCCNc1cccc2c1S(=O)(=O)N[C@H](C)CO2`?
PLC-beta3 inh: 0; PLCg1 inh: 0

What do the screens show for `N#Cc1nc(-c2ccccc2Cl)oc1N1CCCCC1`?
PLC-beta3 inh: -63; PLCg1 inh: -50; Arrestin-AP2 inh: 36; NTR1 agonist: 2

Results for CCCC(=O)OC12CCCN(C1)/C(=C/c1ccc(OC)cc1)C2 (stereo not drawn) ?
PLC-beta3 inh: -3; PLCg1 inh: -2

Results for COc1cc(OC)cc(C(=O)Nc2cccc3ccccc23)c1 ?
PLC-beta3 inh: -7; PLCg1 inh: 2; Arrestin-AP2 inh: -5; NTR1 agonist: 0

Results for O=C(O)C(Cc1ccccc1)n1cccc1 (stereo not drawn) ?
PLC-beta3 inh: -4; PLCg1 inh: -3; Arrestin-AP2 inh: -10; NTR1 agonist: 0

What do the screens show for `COc1ccc(C(=O)COC(=O)c2ccccn2)cc1OC`?
PLC-beta3 inh: -7; PLCg1 inh: 7; Arrestin-AP2 inh: 56*; NTR1 agonist: 2; Arr AP2 CP1: -2; GST-FITC bead: 3
